Data: ChEMBL document CHEMBL3297708, “Lead optimization of a novel series of imidazo[1,2-a]pyridine amides leading to a clinical candidate (Q203) as a multi- and extensively-drug-resistant anti-tuberculosis agent” (J Med Chem, 2014)
In brackets after ≈: the same amount, converted by molar mass.

Experiments:
[1] = test system: Mycobacterium tuberculosis; assay: Antimycobacterial activity against Mycobacterium tuberculosis H37Rv in liquid broth culture medium; assay type: functional
In short: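 M. tuberculosis H37Rv replicating in liquid broth culture medium; MIC80 determined, i.e. concentration inhibiting 80% of growth.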

[2] = test system: Mycobacterium tuberculosis; assay: Antimycobacterial activity against Mycobacterium tuberculosis H37Rv in macrophages; assay type: functional
In short: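 M. tuberculosis H37Rv replicating inside macrophages; intracellular MIC80 determined, i.e. concentration inhibiting 80% of growth.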

[3] = Half life in human liver microsomes; assay type: ADME
In short: (§1)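 Metabolic stability measured by incubation in human or mouse liver microsomal preparations; half-life reported.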

[4] = Half life in mouse liver microsomes; assay type: ADME; in short: as §1
[5] = target: Cytochrome P450 2D6 (Homo sapiens, UniProt P10635); assay: Inhibition of recombinant CYP2D6 (unknown origin) by LC/MS/MS analysis; assay type: ADME
In short: (§2)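 Recombinant CYP enzymes (5 pmol/mL) with substrate, in 100 mM potassium phosphate pH 7.4, 3.3 mM MgCl2, with or without 1 mM NADPH; incubated 10 min (CYP1A2, CYP2C9), 20 min (CYP2C19, CYP2D6), or 3 min (CYP3A4); stopped with cold stop solution containing tolbutamide internal standard; metabolite measured by LC-MS/MS.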

[6] = target: Cytochrome P450 2C19 (Homo sapiens, UniProt P33261); assay: Inhibition of recombinant CYP2C19 (unknown origin) by LC/MS/MS analysis; assay type: ADME; in short: as §2
[7] = target: T1, Cytochrome P450 1A2 (Homo sapiens, UniProt P05177); assay: Inhibition of recombinant CYP1A2 (unknown origin) by LC/MS/MS analysis; assay type: ADME; in short: as §2
T1 sequence (P05177 whole entry): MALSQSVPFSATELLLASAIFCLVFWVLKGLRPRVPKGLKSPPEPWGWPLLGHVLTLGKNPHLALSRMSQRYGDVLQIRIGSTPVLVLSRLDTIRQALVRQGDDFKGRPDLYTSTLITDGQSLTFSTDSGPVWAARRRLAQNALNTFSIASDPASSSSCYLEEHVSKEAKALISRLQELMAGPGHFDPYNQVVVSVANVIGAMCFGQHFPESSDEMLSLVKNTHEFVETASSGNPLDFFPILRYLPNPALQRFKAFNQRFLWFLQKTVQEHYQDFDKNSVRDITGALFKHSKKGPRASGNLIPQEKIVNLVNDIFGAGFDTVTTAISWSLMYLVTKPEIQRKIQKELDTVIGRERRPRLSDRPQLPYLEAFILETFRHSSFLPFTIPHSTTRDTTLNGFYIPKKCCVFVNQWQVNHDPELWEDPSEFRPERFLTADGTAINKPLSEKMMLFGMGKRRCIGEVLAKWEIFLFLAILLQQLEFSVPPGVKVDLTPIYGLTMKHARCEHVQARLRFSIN

[8] = target: Cytochrome P450 2C9 (Homo sapiens, UniProt P11712); assay: Inhibition of recombinant CYP2C9 (unknown origin) by LC/MS/MS analysis; assay type: ADME; in short: as §2
[9] = target: Cytochrome P450 3A4 (Homo sapiens, UniProt P08684); assay: Inhibition of recombinant CYP3A4 (unknown origin) by LC/MS/MS analysis; assay type: ADME; in short: as §2
[10] = Solubility of the compound in phosphate buffer at pH 7.4; assay type: physicochemical
[11] = Solubility of the compound in aqueous solution at pH 2.1; assay type: physicochemical

Chain of Cytochrome P450 2C19 (P33261 whole entry): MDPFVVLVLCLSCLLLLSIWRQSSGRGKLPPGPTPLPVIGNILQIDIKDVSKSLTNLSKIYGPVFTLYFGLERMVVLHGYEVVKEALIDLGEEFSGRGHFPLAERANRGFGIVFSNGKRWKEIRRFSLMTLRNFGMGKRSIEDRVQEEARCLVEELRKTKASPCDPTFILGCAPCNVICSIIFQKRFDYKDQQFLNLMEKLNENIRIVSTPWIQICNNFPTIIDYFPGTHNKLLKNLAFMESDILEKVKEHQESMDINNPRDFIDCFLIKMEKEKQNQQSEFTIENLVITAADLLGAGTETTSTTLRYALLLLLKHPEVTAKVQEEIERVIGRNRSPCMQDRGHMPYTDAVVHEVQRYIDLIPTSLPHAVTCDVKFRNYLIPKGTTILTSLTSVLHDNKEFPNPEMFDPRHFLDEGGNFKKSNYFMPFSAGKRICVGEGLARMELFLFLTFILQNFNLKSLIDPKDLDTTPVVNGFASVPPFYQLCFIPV
Chain of Cytochrome P450 3A4 (P08684 whole entry): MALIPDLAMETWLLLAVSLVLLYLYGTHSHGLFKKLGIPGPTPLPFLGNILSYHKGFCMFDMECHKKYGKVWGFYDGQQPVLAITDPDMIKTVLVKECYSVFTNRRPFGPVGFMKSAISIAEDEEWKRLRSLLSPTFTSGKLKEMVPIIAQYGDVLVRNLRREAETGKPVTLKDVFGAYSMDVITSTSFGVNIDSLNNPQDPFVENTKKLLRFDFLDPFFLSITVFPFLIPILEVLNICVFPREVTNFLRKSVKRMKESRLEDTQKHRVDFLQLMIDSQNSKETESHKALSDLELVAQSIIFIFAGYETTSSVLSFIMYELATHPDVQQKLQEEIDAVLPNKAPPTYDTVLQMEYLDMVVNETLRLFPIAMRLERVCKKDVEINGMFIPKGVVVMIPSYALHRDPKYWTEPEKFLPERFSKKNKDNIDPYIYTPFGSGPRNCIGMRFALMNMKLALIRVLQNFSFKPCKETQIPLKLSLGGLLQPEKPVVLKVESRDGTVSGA
Chain of Cytochrome P450 2D6 (P10635 whole entry): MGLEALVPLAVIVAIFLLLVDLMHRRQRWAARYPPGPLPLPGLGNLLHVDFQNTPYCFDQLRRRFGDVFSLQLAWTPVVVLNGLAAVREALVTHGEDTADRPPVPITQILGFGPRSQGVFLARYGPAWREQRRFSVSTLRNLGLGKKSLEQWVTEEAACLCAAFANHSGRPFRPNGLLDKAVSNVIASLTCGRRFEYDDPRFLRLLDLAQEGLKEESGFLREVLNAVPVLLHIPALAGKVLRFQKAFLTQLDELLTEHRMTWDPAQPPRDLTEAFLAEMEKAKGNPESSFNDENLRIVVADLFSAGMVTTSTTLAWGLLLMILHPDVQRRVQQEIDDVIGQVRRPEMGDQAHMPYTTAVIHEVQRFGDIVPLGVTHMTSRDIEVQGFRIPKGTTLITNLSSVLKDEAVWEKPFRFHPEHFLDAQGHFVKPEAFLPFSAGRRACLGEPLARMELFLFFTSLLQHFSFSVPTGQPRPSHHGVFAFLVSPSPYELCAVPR
Chain of Cytochrome P450 2C9 (P11712 whole entry): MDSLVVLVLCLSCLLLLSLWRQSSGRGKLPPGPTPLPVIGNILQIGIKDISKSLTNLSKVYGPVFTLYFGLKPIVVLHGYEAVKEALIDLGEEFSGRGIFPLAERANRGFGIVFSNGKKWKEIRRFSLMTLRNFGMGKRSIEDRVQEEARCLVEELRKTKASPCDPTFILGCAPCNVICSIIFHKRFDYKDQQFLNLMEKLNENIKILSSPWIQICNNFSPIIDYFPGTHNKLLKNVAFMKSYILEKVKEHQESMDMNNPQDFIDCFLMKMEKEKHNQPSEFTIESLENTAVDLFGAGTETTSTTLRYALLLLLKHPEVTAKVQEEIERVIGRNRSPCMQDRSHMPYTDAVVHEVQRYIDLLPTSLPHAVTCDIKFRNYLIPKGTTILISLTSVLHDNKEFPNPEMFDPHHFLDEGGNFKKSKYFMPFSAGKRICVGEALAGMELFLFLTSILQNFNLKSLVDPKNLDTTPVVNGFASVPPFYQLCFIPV

| Compound | MIC80 [1] | MIC80 [2] | half-life [3] | half-life [4] | IC50 [5] | IC50 [6] | IC50 [7] | IC50 [8] | IC50 [9] | solubility [10] | solubility [11] |
| --- | --- | --- | --- | --- | --- | --- | --- | --- | --- | --- | --- |
| CC(C)c1nc2ccccn2c1C(=O)NCc1ccc(-c2ccccc2)cc1 | 3.13 µM (≈ 1160 ng/mL) | 3.13 µM (≈ 1160 ng/mL) | 31.6 min |  |  |  |  |  |  |  |  |
| CCc1nc2ccccn2c1C(=O)NCc1ccc(-c2ccccc2)cc1 | 0.063 µM (≈ 22.4 ng/mL) | 0.097 µM (≈ 34.5 ng/mL) | 27.1 min |  |  |  |  |  |  |  |  |
| Cc1nc2ccc(Cl)cn2c1C(=O)NCc1ccc(-c2ccccc2)cc1 | 0.175 µM (≈ 65.8 ng/mL) | 0.042 µM (≈ 15.8 ng/mL) | > 120 min | > 60 min |  |  |  |  |  |  |  |
| Cc1nc2ccccn2c1C(=O)NCc1ccc(-c2ccccc2)cc1 | 0.25 µM (≈ 85.4 ng/mL) | 0.02 µM (≈ 6.83 ng/mL) |  |  |  |  |  |  |  |  |  |
| CCc1nc2cc(Cl)ccn2c1C(=O)NCc1ccc(N2CCCCC2)cc1 | 0.016 µM (≈ 6.35 ng/mL) | 0.0082 µM (≈ 3.25 ng/mL) | 13.2 min | 2.3 min |  |  |  |  |  |  |  |
| CCc1nc2cc(Cl)ccn2c1C(=O)NCc1ccc(-c2ccc(Cl)cc2)cc1 | 0.0013 µM (≈ 0.552 ng/mL) | 0.00101 µM (≈ 0.429 ng/mL) | > 120 min | > 60 min |  |  |  |  |  |  |  |
| CCc1nc2cc(Cl)ccn2c1C(=O)NCc1ccc(N2CCCCCC2)cc1 | 0.035 µM (≈ 14.4 ng/mL) | 0.01 µM (≈ 4.11 ng/mL) | 2.9 min | 1.9 min |  |  |  |  |  |  |  |
| CO[C@H]1/C=C/O[C@@]2(C)Oc3c(C)c(O)c4c(O)c(c(/C=N/N5CCN(C)CC5)c(O)c4c3C2=O)NC(=O)/C(C)=C\C=C\[C@H](C)[C@H](O)[C@@H](C)[C@@H](O)[C@@H](C)[C@H](OC(C)=O)[C@@H]1C [RIFAMPIN] | 0.0266 µM (≈ 21.9 ng/mL) | 0.18 µM (≈ 148 ng/mL) |  |  |  |  |  |  |  |  |  |
| CCc1nc2ccc(Cl)cn2c1C(=O)N(C)Cc1ccc(-c2ccccc2)cc1 | 8.69 µM (≈ 3510 ng/mL) | 0.97 µM (≈ 392 ng/mL) |  |  |  |  |  |  |  |  |  |
| CCc1nc2cc(Cl)ccn2c1C(=O)NCc1ccc(-c2ccc(C(C)(C)C)cc2)cc1 | 0.012 µM (≈ 5.35 ng/mL) | 0.00046 µM (≈ 0.205 ng/mL) | 18.5 min | 50.7 min |  |  |  |  |  |  |  |
| CCc1nc2cc(Cl)ccn2c1C(=O)NCc1ccc(-c2ccc[nH]2)cc1 | 2 µM (≈ 758 ng/mL) | 0.14 µM (≈ 53 ng/mL) | > 120 min | 10.8 min |  |  |  |  |  |  |  |
| CCc1nc2cc(Cl)ccn2c1C(=O)NCc1ccc(-n2cc3c(c2)CCCC3)cc1 | 0.034 µM (≈ 14.7 ng/mL) | 0.00374 µM (≈ 1.62 ng/mL) | 27.3 min | 62.3 min |  |  |  |  |  |  |  |
| CCc1nc2cc(Cl)ccn2c1C(=O)NCc1ccc(N2CCC(c3ccc(Cl)cc3)CC2)cc1 | 0.001 µM (≈ 0.507 ng/mL) | 0.00046 µM (≈ 0.233 ng/mL) | 67.3 min | 112 min | > 40000 nM | 380 nM | > 40000 nM | 190 nM | > 40000 nM |  |  |
| CCc1nc2ccc(Cl)cn2c1C(=O)NCc1ccc(-c2ccc(C#N)cc2)cc1 | < 0.0005 µM | 0.00068 µM (≈ 0.282 ng/mL) | > 120 min | > 60 min |  |  |  |  |  | 0.61 µg/mL (≈ 1.47 µM) | 1.06 µg/mL (≈ 2.55 µM) |
| CCc1nc2ccc(Cl)cn2c1C(=O)NCc1ccc(-c2ccc(Cl)cc2)cc1 | 0.0009 µM (≈ 0.382 ng/mL) | 0.00045 µM (≈ 0.191 ng/mL) | 83 min | > 60 min |  |  |  |  |  | 1.97 µg/mL (≈ 4.64 µM) | 1.42 µg/mL (≈ 3.35 µM) |
| CCc1nc2cc(Cl)ccn2c1C(=O)NCc1ccc(N2CCN(C)CC2)cc1 | 4.39 µM (≈ 1810 ng/mL) | 0.36 µM (≈ 148 ng/mL) | 117 min | 12.1 min |  |  |  |  |  |  |  |
| CCc1nc2cc(Cl)ccn2c1C(=O)NCc1ccc(N2CC3CCCCC3C2)cc1 (stereo not drawn) | 0.025 µM (≈ 10.9 ng/mL) | 0.0094 µM (≈ 4.11 ng/mL) | 14.9 min | 6.3 min |  |  |  |  |  |  |  |

| Compound | MIC80 [1] | MIC80 [2] | half-life [3] | half-life [4] | IC50 [5] | IC50 [6] | IC50 [7] | IC50 [8] | IC50 [9] | solubility [10] | solubility [11] |
| --- | --- | --- | --- | --- | --- | --- | --- | --- | --- | --- | --- |
| CCc1nc2cc(Cl)ccn2c1C(=O)NCc1ccc(-c2ccc(C(=O)O)cc2)cc1 | 0.25 µM (≈ 108 ng/mL) | 0.217 µM (≈ 94.2 ng/mL) | > 120 min | > 120 min |  |  |  |  |  |  |  |
| CCc1nc2ccc(Cl)cn2c1C(=O)Nc1ccc(-c2ccccc2)cc1 | > 10 µM | > 10 µM |  |  |  |  |  |  |  |  |  |
| CCc1nc2cc(Cl)ccn2c1C(=O)NCc1ccc(N2CCC(c3ccc(F)cc3)CC2)cc1 | 0.54 µM (≈ 265 ng/mL) | 0.00066 µM (≈ 0.324 ng/mL) | 6.8 min | 18.4 min | > 40000 nM | 600 nM | > 40000 nM | 500 nM | 2070 nM |  |  |
| CCc1nc2cc(Cl)ccn2c1C(=O)NCc1ccc(-c2ccc(C)cc2)cc1 | < 0.0005 µM | 0.00135 µM (≈ 0.545 ng/mL) | 25.4 min | 23.1 min |  |  |  |  |  |  |  |
| CCc1nc2ccc(Cl)cn2c1CNCc1ccc(-c2ccccc2)cc1 | 0.81 µM (≈ 304 ng/mL) | 0.2 µM (≈ 75.2 ng/mL) |  |  |  |  |  |  |  |  |  |
| CCc1nc2ccc(Cl)cn2c1CC(=O)NCc1ccc(-c2ccccc2)cc1 | > 10 µM | > 10 µM |  |  |  |  |  |  |  |  |  |
| CCc1nc2ccc(Cl)cn2c1C(=O)NCc1ccc(-c2ccccc2)cc1 | 0.045 µM (≈ 17.5 ng/mL) | 0.00139 µM (≈ 0.542 ng/mL) | 22.8 min | 19.3 min |  |  |  |  |  |  |  |
| CCc1nc2cc(Cl)ccn2c1C(=O)NCc1ccc(N2CCN(C(C)C)CC2)cc1 | 3 µM (≈ 1320 ng/mL) | 0.14 µM (≈ 61.6 ng/mL) | > 120 min | 8.9 min |  |  |  |  |  |  |  |
| CCc1nc2cc(Cl)ccn2c1C(=O)NCc1ccc(N2CCC(Cl)CC2)cc1 | 0.019 µM (≈ 8.2 ng/mL) | 0.002 µM (≈ 0.863 ng/mL) | 11 min | 5.2 min |  |  |  |  |  |  |  |
| CCc1nc2cc(Cl)ccn2c1C(=O)NCc1ccc(-c2ccncc2)cc1 | 2.22 µM (≈ 868 ng/mL) | 0.74 µM (≈ 289 ng/mL) | 28.9 min |  |  |  |  |  |  |  |  |
| CCc1nc2ccc(Cl)cn2c1C(=O)NCc1ccc(-c2ccccc2Cl)cc1 | 0.043 µM (≈ 18.2 ng/mL) | 0.0093 µM (≈ 3.95 ng/mL) | 38.9 min | 13.1 min |  |  |  |  |  |  |  |
| CCCc1nc2ccccn2c1C(=O)NCc1ccc(-c2ccccc2)cc1 | 1.18 µM (≈ 436 ng/mL) | 0.05 µM (≈ 18.5 ng/mL) | 22.4 min | 8.7 min |  |  |  |  |  |  |  |
| CCc1nc2ccc(Cl)cn2c1C(=O)NCc1ccc(-c2ccc(C)cc2)cc1 | 0.0007 µM (≈ 0.283 ng/mL) | 0.00043 µM (≈ 0.174 ng/mL) | 30.5 min | 40.6 min |  |  |  |  |  | 1.56 µg/mL (≈ 3.86 µM) | 1.42 µg/mL (≈ 3.52 µM) |
| CCc1nc2ccc(Cl)cn2c1CC(=O)Nc1ccc(-c2ccccc2)cc1 | > 10 µM | > 10 µM |  |  |  |  |  |  |  |  |  |
| CCc1nc2cc(Cl)ccn2c1C(=O)NCc1ccc(N2CCN(c3ccc(OC(F)(F)F)cc3)CC2)cc1 | 0.0018 µM (≈ 1 ng/mL) | 0.00011 µM (≈ 0.0614 ng/mL) | > 120 min | > 60 min | > 40000 nM | > 40000 nM | > 40000 nM | 170 nM | > 40000 nM |  |  |
| CCc1nc2cc(Cl)ccn2c1C(=O)NCc1ccc(N2CCC(C(F)(F)F)CC2)cc1 | 0.0008 µM (≈ 0.372 ng/mL) | 0.00047 µM (≈ 0.219 ng/mL) | 6.5 min | 5.1 min |  |  |  |  |  |  |  |
| CCc1nc2ccc(Cl)cn2c1NC(=O)Cc1ccc(-c2ccccc2)cc1 | 1.67 µM (≈ 651 ng/mL) | 0.69 µM (≈ 269 ng/mL) |  |  |  |  |  |  |  |  |  |
